Calls of active or inactive are those of the source. The calls are words filed in the database; no cut-off is given here.
Columns and labels:
[1] = test system: Human immunodeficiency virus 1; assay: Antiviral activity against HIV1 3B infected in human H9 cells assessed as inhibition of viral replication after 6 days by p24 antigen based assay; assay type: functional, organism-based
How it was run: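 H9 cells (3 × 10⁵ cells/mL) infected with HIV-1 IIIB, 125 TCID₅₀ per well, with drug diluted from 10 mg/mL DMSO master stocks; screening at 100, 20, 4, 0.8 µg/mL, with further dilutions for actives. Media replaced on days 1 and 4; supernatant p24 antigen capture on day 6. Run alongside AZT control; averages of three independent assays.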

[2] = Selectivity index, ratio of CC50 for human H9 cells to EC50 for HIV1 3B; assay type: toxicity, cell-based
How it was run: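 SI = CC50/EC50 in H9 cells. Toxicity by XTT on mock-infected H9 cultures set up identically to the HIV-1 IIIB infection wells (same drug concentrations, media changes days 1 and 4, 6-day culture).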

H9 = assay: Cytotoxicity against human H9 cells after 6 days by XTT assay; assay type: cell-based; settings: h9, 144 h
How it was run: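 Mock-infected H9 human T cells (3 × 10⁵ cells/mL in RPMI 1640 with 10% fetal calf serum and L-glutamine, 37 °C, 5% CO₂) exposed to samples diluted from 10 mg/mL DMSO master stocks (screening at 100, 20, 4, 0.8 µg/mL). Media replaced on days 1 and 4, assay ended day 6. Viability by XTT, 50% cytotoxic concentration taken. Mean of three independent assays.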

[3] = test system: Human immunodeficiency virus 1; assay: Resistant fold, ratio of EC50 for HIV1 with reverse transcriptase A17 (K103N, Y181C) mutant to EC50 for wild type HIV1 3B; assay type: functional
[4] = test system: Human immunodeficiency virus 1; assay: Antiviral activity against wild type HIV1 3B infected in human MT2 cells assessed as inhibition of p24 antigen production after 4 days by ELISA; assay type: functional, organism-based; settings: Human immunodeficiency virus 1, 3B, MT2, 96 h
How it was run: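 1 × 10⁴ MT-2 cells infected with HIV-1 IIIB (100 TCID₅₀) in RPMI 1640/10% FBS with graded compound overnight, then compound-free medium. Day-4 supernatants lysed in Triton X-100 and p24 measured by sandwich ELISA (HIVIG capture, anti-p24 mAb, TMB, A450) against a recombinant p24 standard curve. Triplicates; EC50 from percent inhibition via median-effect analysis.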

[5] = test system: Human immunodeficiency virus 1; assay: Antiviral activity against HIV1 with reverse transcriptase A17 (K103N, Y181C) mutant infected in human MT2 cells assessed as inhibition of p24 antigen production after 4 days by ELISA; assay type: functional, organism-based; settings: Human immunodeficiency virus 1, MT2, 96 h
How it was run: (§1)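 Drug-resistant HIV-1 strains (Panacos) at MOI 0.001 TCID₅₀/cell, mixed with compound dilutions in RPMI 1640/10% FBS and cells at 6×10⁵ cells/mL, 37 °C. Compound-containing fresh medium added on day 2; supernatant p24 ELISA on day 4. Averages of three independent assays.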

[6] = target: Human immunodeficiency virus type 1 reverse transcriptase (Human immunodeficiency virus 1) (UniProt Q72547); assay: Inhibition of HIV1 DH012 reverse transcriptase
How it was run: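 Reverse transcriptase activity of primary isolate HIV-1 DH012 measured with a colorimetric HIV-1 RT kit following the manufacturer's protocol, in the presence of various compound concentrations. The kit reads RNA-dependent DNA polymerase activity.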

[7] = test system: Human immunodeficiency virus 1; assay: Antiviral activity against HIV1 with reverse transcriptase 8605MR mutant infected in human MT2 cells assessed as inhibition of p24 antigen production after 4 days by ELISA; assay type: functional, organism-based; settings: Human immunodeficiency virus 1, MT2, 96 h; how it was run: as §1
[8] = test system: Human immunodeficiency virus 1; assay: Antiviral activity against HIV1 with reverse transcriptase 6005MR mutant infected in human MT2 cells assessed as inhibition of p24 antigen production after 4 days by ELISA; assay type: functional, organism-based; settings: Human immunodeficiency virus 1, MT2, 96 h; how it was run: as §1
[9] = test system: Human immunodeficiency virus 1; assay: Antiviral activity against HIV1 with reverse transcriptase Y181C mutant infected in human MT2 cells assessed as inhibition of p24 antigen production after 4 days by ELISA; assay type: functional, organism-based; settings: Human immunodeficiency virus 1, MT2, 96 h; how it was run: as §1
[10] = Human immunodeficiency virus 1, 3B, H9, 144 h, read-out: EC50

SMILES | Ratio CC50/EC50 [2] | CC50 (H9) | EC50 [1, 10] | also measured
Cc1cc(Br)cc(C)c1Oc1cc(Nc2ccc(C#N)cc2)c(N)cc1[N+](=O)[O-].Cl | 3035 | – | – | EC50 ([1]; h9, read-out: EC50): 0.012 µM
Cc1cc(C)c(Oc2cc(Nc3ccc(C#N)cc3)c(N)cc2N)c(C)c1 | 714 | 50 µM | 0.07 µM | –
Cc1cc(C=O)cc(C)c1Oc1ccc([N+](=O)[O-])c(Nc2ccc(C#N)cc2)c1 | 6 | 14.2 µM | 2.19 µM | –
Cc1cc(Br)cc(C)c1Oc1ccc([N+](=O)[O-])c(Nc2ccc(C#N)cc2)c1 | > 180 | > 57.1 µM | 0.317 µM | –
Cc1cc(Br)cc(C)c1Oc1cc(Nc2ccc(Cl)cc2)c([N+](=O)[O-])cc1[N+](=O)[O-] | – | – | – | EC50 ([1]; h9): Not Active
Cc1cc(Br)cc(C)c1Oc1cc(Nc2ccc(C#N)cc2)c(N)cc1N | 238 | 38.4 µM | 0.161 µM | –
Cc1cn([C@H]2C[C@H](N=[N+]=[N-])[C@@H](CO)O2)c(=O)[nH]c1=O [ZIDOVUDINE] | 36019 | 1870 µM | 0.052 µM | –
COc1ccc(Nc2cc(Oc3c(C)cc(Br)cc3C)c([N+](=O)[O-])cc2[N+](=O)[O-])cc1 | 14 | 51.2 µM | 3.63 µM | –
Cc1cc(C)c(Oc2ccc(N)c(Nc3ccc(C#N)cc3)c2)c(C)c1 | 699 | 51 µM | 0.073 µM | –
Cc1cc(C#N)cc(C)c1Oc1cc(Nc2ccc(C#N)cc2)c(N)cc1N | 1698 | 51 µM | 0.03 µM | Ratio EC50 [3]: 73.3; EC50 [4]: 0.065 µM; EC50 [5]: 1.24 µM; Activity [6]: Active; EC50 [7]: 0.138 µM; EC50 [8]: 0.033 µM; EC50 [9]: 1.73 µM
Cc1cc(C#N)cc(C)c1Oc1cc(Nc2ccc(C#N)cc2)c(N)cc1[N+](=O)[O-] | 20887 | 62.7 µM | 0.003 µM | Ratio EC50 [3]: 18.9; EC50 [4]: 0.005 µM; EC50 [5]: 0.231 µM; Activity [6]: Active; EC50 [7]: 0.005 µM; EC50 [8]: 0.005 µM; EC50 [9]: 0.504 µM
Cc1cc(Br)cc(C)c1Oc1cc(Nc2ccc(C#N)cc2)c(N)cc1[N+](=O)[O-] | 2842 | – | 0.016 µM | CC50 (H9; 144 h): 45.5 µM; Ratio EC50 [3]: 20.3; EC50 [4]: 0.008 µM; EC50 [5]: 0.254 µM; EC50 [7]: 0.02 µM; EC50 [8]: 0.007 µM; EC50 [9]: 1.3 µM
Cc1ccc(Nc2cc(Oc3c(C)cc(Br)cc3C)c([N+](=O)[O-])cc2[N+](=O)[O-])cc1 | 12 | 53 µM | 4.31 µM | –
COc1ccc(Nc2cc(Oc3c(C)cccc3C)c([N+](=O)[O-])cc2[N+](=O)[O-])cc1 | > 16 | > 61.1 µM | 3.84 µM | –
Cc1cc(Br)cc(C)c1Oc1cc(Nc2ccc([N+](=O)[O-])cc2)c([N+](=O)[O-])cc1[N+](=O)[O-] | > 1 | > 49.7 µM | > 49.7 µM | –
Cc1cc(C#N)cc(C)c1Oc1ccc(N)c(Nc2ccc(C#N)cc2)c1 | 711 | 49.8 µM | 0.07 µM | –
Cc1cc(C#N)cc(C)c1Oc1nc(Nc2ccc(C#N)cc2)nc(N)c1Br [ETRAVIRINE] | – | – | – | Ratio EC50 [3]: 9.9; EC50 [4]: 0.058 µM; EC50 [5]: 0.575 µM
Cc1cccc(C)c1Oc1cc(Nc2ccc(C#N)cc2)c([N+](=O)[O-])cc1[N+](=O)[O-] | > 113 | > 61.9 µM | 0.545 µM | –
Cc1cc(Br)cc(C)c1Oc1ccc(N)c(Nc2ccc(C#N)cc2)c1 | 949 | 44.6 µM | 0.047 µM | –
Cc1cc(C)c(Oc2ccc([N+](=O)[O-])c(Nc3ccc(C#N)cc3)c2)c(C)c1 | > 1000 | > 67 µM | 0.067 µM | –
Cc1cccc(C)c1Oc1ccc([N+](=O)[O-])c(Nc2ccc(C#N)cc2)c1 | 22 | 69.6 µM | 3.15 µM | –
Cc1cc(C)c(Oc2cc(Nc3ccc(C#N)cc3)c([N+](=O)[O-])cc2[N+](=O)[O-])c(C)c1 | > 214 | > 59.8 µM | 0.28 µM | –
Cc1cc(C#N)cc(C)c1Oc1ccc([N+](=O)[O-])c(Nc2ccc(C#N)cc2)c1 | > 313 | > 65.1 µM | 0.208 µM | –
Cc1cccc(C)c1Oc1cc(Nc2ccc(C#N)cc2)c(N)cc1N | 16 | 53.2 µM | 3.23 µM | –
Cc1cc(Br)cc(C)c1Oc1cc(Nc2ccc(C#N)cc2)c([N+](=O)[O-])cc1[N+](=O)[O-] | > 301 | > 51.8 µM | 0.172 µM | –
Cc1cc(C)c(Oc2cc(Nc3ccc(C#N)cc3)c(N)cc2[N+](=O)[O-])c(C)c1 | 520 | 32.2 µM | 0.062 µM | –
Cc1ccnc2c1NC(=O)c1cccnc1N2C1CC1 [NEVIRAPINE] | – | – | – | EC50 [4]: 0.053 µM; EC50 [5]: > 3.7 µM; EC50 [7]: > 3.7 µM; EC50 [8]: > 3.7 µM; EC50 [9]: > 3.7 µM
COc1ccc(Nc2cc(Oc3c(C)cc(C)cc3C)c([N+](=O)[O-])cc2[N+](=O)[O-])cc1 | > 20 | > 59.1 µM | 2.99 µM | –
Cc1cc(C#N)cc(C)c1Oc1cc(Nc2ccc(C#N)cc2)c([N+](=O)[O-])cc1[N+](=O)[O-] | > 14 | > 58.3 µM | 4.19 µM | –
Cc1cc(C=O)cc(C)c1Oc1cc(Nc2ccc(C#N)cc2)c([N+](=O)[O-])cc1[N+](=O)[O-] | 38 | 57.9 µM | 1.53 µM | –
